Legend:
Type in all cases: functional
[1] = test system: BT-474; test: Cytotoxicity against human BT474 cells assessed as cell viability incubated fore 4 days by MTS assay; settings: BT-474, 96 h
How it was run: (§1)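 Cells seeded at low density in 96-well plates, dosed next day with 3-fold serial dilutions at 10 concentrations in duplicate. Incubated 4 days at 37C/5% CO2. Viability read by MTS reagent (1.5 h), absorbance at 490 nm. Four-parameter logistic fit. Reported as arithmetic mean GI50 (nM) with standard deviation over n individual runs, each run a duplicate readout.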

[2] = test system: MDA-MB-361; test: Cytotoxicity against human MDA-MB-361 cells assessed as cell viability incubated fore 4 days by MTS assay; settings: MDA-MB-361, 96 h; how it was run: as §1
[3] = test system: NCI-N87; test: Cytotoxicity against human NCI-N87 cells assessed as cell viability incubated fore 4 days by MTS assay; settings: NCI-N87, 96 h; how it was run: as §1

SMILES | GI50 [1] [nM] | GI50 [2] [nM] | GI50 [3] [nM]
CC[C@H](C)[C@@H]([C@@H](CC(=O)N1CCC[C@H]1[C@H](OC)[C@@H](C)C(=O)N[C@@H](Cc1ccccc1)c1nccs1)OC)N(C)C(=O)[C@@H](NC(=O)C(C)(C)CN)C(C)C | 0.25 | 0.81 | 1.4
CC[C@H](C)[C@@H]([C@@H](CC(=O)N1CCC[C@H]1[C@H](OC)[C@@H](C)C(=O)N[C@@H](Cc1ccccc1)c1nccs1)OC)N(C)C(=O)[C@@H](NC(=O)C(C)(C)CNC)C(C)C | 0.25 | 0.41 | 1.1
CC[C@H](C)[C@@H]([C@@H](CC(=O)N1CCC[C@H]1[C@H](OC)[C@@H](C)C(=O)N[C@@H](Cc1ccccc1)c1nccs1)OC)N(C)C(=O)[C@@H](NC(=O)[C@]1(C)CCCN1)C(C)C | 0.14 | 0.2 | 0.15
CC[C@H](C)[C@@H]([C@@H](CC(=O)N1CCC[C@H]1[C@H](OC)[C@@H](C)C(=O)N[C@@H](Cc1ccccc1)c1nccs1)OC)N(C)C(=O)[C@@H](NC(=O)[C@@]1(C)CCCN1)C(C)C | 0.11 | 0.21 | 0.36
CC[C@H](C)[C@@H]([C@@H](CC(=O)N1CCC[C@H]1[C@H](OC)[C@@H](C)C(=O)N[C@@H](Cc1ccccc1)c1nccs1)OC)N(C)C(=O)[C@@H](NC(=O)[C@]1(F)CCNC1)C(C)C | 0.16 | 0.25 | 0.59
CC[C@H](C)[C@@H]([C@@H](CC(=O)N1CCC[C@H]1[C@H](OC)[C@@H](C)C(=O)N[C@@H](Cc1ccccc1)c1nccs1)OC)N(C)C(=O)[C@@H](NC(=O)[C@@]1(F)CCNC1)C(C)C | 0.29 | 0.6 | 1.1
CC[C@H](C)[C@@H]([C@@H](CC(=O)N1CCC[C@H]1[C@H](OC)[C@@H](C)C(=O)N[C@@H](Cc1ccccc1)c1nccs1)OC)N(C)C(=O)[C@@H](NC(=O)[C@]1(C)CCCCN1)C(C)C | 0.16 | 0.2 | 0.25
CC[C@H](C)[C@@H]([C@@H](CC(=O)N1CCC[C@H]1[C@H](OC)[C@@H](C)C(=O)N[C@@H](Cc1ccccc1)c1nccs1)OC)N(C)C(=O)[C@@H](NC(=O)[C@@]1(C)CCCCN1)C(C)C | 0.35 | 0.4 | 0.52

Reference: ChEMBL document CHEMBL3352038, “Discovery of cytotoxic dolastatin 10 analogues with N-terminal modifications” (J Med Chem, 2014)
